We go through 21 compounds from ChEMBL document CHEMBL1156167 (Bioorg Med Chem Lett, 2010).

Series [1] deals with T1, Sphingosine 1-phosphate receptor 1 (Homo sapiens, UniProt P21453). As to the kind of experiment: Displacement of [33P]sphingosine-1-phosphate from human S1P1 receptor expressed in HEK293T cells after 60 mins by scintillation counting. The series is classed as cell-based, HEK-293T.
The target in series [2] is T2, Sphingosine 1-phosphate receptor 3 (Homo sapiens, UniProt Q99500). Nature of the series: Displacement of [33P]sphingosine-1-phosphate from human S1P3 receptor expressed in HEK293T cells after 60 mins by scintillation counting. The series is classed as cell-based, HEK-293T.
T2 sequence (Q99500 whole entry): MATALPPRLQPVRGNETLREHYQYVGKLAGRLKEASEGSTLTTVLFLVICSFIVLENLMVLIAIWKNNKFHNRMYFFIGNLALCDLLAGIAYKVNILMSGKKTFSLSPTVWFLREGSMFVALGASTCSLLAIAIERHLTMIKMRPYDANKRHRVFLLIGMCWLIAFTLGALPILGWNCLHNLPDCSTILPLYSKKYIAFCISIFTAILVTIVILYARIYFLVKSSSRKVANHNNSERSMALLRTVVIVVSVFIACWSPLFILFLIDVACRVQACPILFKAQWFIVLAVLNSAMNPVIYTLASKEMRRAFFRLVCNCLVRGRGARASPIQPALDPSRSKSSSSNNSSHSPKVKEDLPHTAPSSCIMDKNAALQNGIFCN
Series [3] deals with T3, Sphingosine 1-phosphate receptor 4 (Homo sapiens, UniProt O95977).
T3 sequence (O95977 whole entry): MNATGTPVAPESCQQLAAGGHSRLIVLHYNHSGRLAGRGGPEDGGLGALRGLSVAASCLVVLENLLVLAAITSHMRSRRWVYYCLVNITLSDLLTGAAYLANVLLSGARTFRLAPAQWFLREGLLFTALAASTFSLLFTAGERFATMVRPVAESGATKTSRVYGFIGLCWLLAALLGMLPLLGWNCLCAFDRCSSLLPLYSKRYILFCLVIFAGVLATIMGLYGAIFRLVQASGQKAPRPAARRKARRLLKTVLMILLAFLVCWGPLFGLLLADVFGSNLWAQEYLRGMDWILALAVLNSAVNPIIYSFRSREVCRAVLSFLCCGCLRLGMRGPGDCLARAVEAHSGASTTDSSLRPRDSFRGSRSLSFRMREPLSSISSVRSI
Nature of the series: Displacement of [33P]sphingosine-1-phosphate from human S1P4 receptor expressed in HEK293T cells after 60 mins by scintillation counting. The series is classed as cell-based, HEK-293T.

Series [4] has as its target Sphingosine 1-phosphate receptor 5 (Homo sapiens, UniProt Q9H228). As to the kind of experiment: Displacement of [33P]sphingosine-1-phosphate from human S1P5 receptor expressed in HEK293T cells after 60 mins by scintillation counting. The series is classed as cell-based, HEK-293T.
The species named for series [5] is Homo sapiens. As to the kind of experiment: Selectivity ratio of IC50 for human S1P3 receptor to IC50 for human S1P1 receptor by [33P]sphingosine-1-phosphate displacement assay.
The species named for series [6] is Homo sapiens. Nature of the series: Selectivity ratio of EC50 for human S1P3 receptor to EC50 for human S1P1 receptor by gamma-[35S]GTP binding assay. The series is classed as functional.
The target of series [7] is T1, Sphingosine 1-phosphate receptor 1. As to the kind of experiment: Agonist activity at human S1P1 receptor expressed in HEK293T cells assessed as stimulation of gamma-[35S]GTP binding after 30 mins by scintillation counting.
The target of series [8] is T2, Sphingosine 1-phosphate receptor 3. As to the kind of experiment: Agonist activity at human S1P3 receptor expressed in HEK293T cells assessed as stimulation of gamma-[35S]GTP binding after 30 mins by scintillation counting.
Series [9] deals with Mus musculus. As to the kind of experiment: Immunomodulatory activity in C57BL/6 mouse assessed as induction of lymphopenia at 0.3 to 10 mg/kg, po after 6 hrs by complete blood count analysis. The series is classed as functional, organism-based. An outline of the steps:
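Mouse given a single oral dose of the pro-drug alcohol at 0.3, 1.0, 3.0 or 10.0 mg/kg alongside a vehicle group. Circulating lymphocyte redistribution was measured 6 h post-dose and expressed as lymphopenia relative to vehicle.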

The subject of series [10] is Mus musculus. Nature of the series: Immunomodulatory activity in C57BL/6 mouse assessed as induction of lymphopenia at 10 mg/kg, po after 6 hrs by complete blood count analysis. The series is classed as functional. The procedure, abridged: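 Pro-drug alcohol given to mouse as a single oral dose of 10 mg/kg. Redistribution of circulating lymphocytes was measured 6 h post-dose and reported as percent lymphopenia.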

The subject of series [11] is Mus musculus. As to the kind of experiment: Metabolic stability in C57BL/6 mouse assessed as alcohol pro-drug to phosphate drug conversion at 10 mg/kg, po after 6 hrs. The series is classed as ADME, organism-based. The arrangement: dose 10 mg/kg, route oral. The following applies: in vivo. The procedure, abridged: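 Alcohol pro-drug dosed orally to mouse at 10 mg/kg. At 6 h, the amount converted in vivo to the phosphate was determined and expressed as percent conversion of alcohol to phosphate.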

The target of series [12] is T1, Sphingosine 1-phosphate receptor 1. As to the kind of experiment: Ratio of compound IC50 to PPI-4667-P IC50 for human S1P1 receptor expressed in HEK293T cells. The series is classed as cell-based. The note with it: HEK-293T.

Activity calls are given as the source filed them. No cut-off for these calls is given here.

Broadly, the IC50 is the midpoint of a concentration-inhibition curve. A higher IC50 goes with lower potency. In general, EC50 refers to the concentration giving half of the maximal effect.

T1 sequence (P21453 whole entry): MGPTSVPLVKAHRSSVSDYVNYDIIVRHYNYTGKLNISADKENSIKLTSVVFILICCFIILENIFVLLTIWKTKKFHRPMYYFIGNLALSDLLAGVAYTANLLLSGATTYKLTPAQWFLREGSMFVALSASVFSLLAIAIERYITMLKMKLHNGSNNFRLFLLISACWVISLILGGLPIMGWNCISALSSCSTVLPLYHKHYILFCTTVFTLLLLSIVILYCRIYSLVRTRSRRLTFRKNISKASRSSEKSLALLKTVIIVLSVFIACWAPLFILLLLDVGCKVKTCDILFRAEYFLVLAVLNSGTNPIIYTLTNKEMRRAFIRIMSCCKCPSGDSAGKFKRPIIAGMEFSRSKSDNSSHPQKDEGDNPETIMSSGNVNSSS
Sphingosine 1-phosphate receptor 5, sequence (Q9H228 whole entry): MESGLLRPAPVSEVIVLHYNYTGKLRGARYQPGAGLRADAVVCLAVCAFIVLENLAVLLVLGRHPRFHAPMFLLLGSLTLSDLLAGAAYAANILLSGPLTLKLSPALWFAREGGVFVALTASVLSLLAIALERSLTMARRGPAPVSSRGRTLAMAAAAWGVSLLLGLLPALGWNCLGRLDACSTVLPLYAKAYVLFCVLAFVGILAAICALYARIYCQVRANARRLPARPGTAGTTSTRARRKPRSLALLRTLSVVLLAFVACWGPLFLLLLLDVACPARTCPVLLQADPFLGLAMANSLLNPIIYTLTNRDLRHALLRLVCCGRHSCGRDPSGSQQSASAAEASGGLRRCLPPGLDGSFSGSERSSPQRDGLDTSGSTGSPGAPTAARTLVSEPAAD

As to `C[C@](N)(COP(=O)(O)O)C(=O)Nc1ccc(OCCc2ccc(-c3ccccc3)cc2)c(C(F)(F)F)c1`, the IC50 in series [1] was found to be 0.24 nM; in [2], 4500 nM; in [3] it was 3.4 nM; in series [4], 87.2 nM. For the same compound, in the series listed under Homo sapiens [5], the Ratio IC50 was found to be 18800. Besides, the Ratio EC50 in the series listed under Homo sapiens [6] was more than 2080. Besides, the EC50 in series [7] is 1.44 nM; in [8] it was more than 3000 nM.
For the compound `Cc1cc(NC(=O)[C@@](C)(N)COP(=O)(O)O)ccc1OCCc1ccc(-c2ccccc2)cc1`, the figures for the IC50 in [1] and in series [2] were 6 nM and 3250 nM, respectively. In addition, in the series listed under Homo sapiens [5], the Ratio IC50 amounted to 542.
For `C[C@](N)(COP(=O)(O)O)C(=O)Nc1ccc(C(=O)CCc2ccc(-c3ccccc3)cc2)cc1`, the 50% inhibitory concentration (IC50) in [1] came to 4.14 nM; in series [2], 3800 nM; in [3] it was 13.1 nM; in [4], 1360 nM. Moreover, the Ratio IC50 in the series listed under Homo sapiens [5] is 917. The Ratio EC50 in the series listed under Homo sapiens [6] was more than 164. The results for the EC50 in [7] and in series [8] were 18.3 nM and more than 3000 nM, respectively.
On to `C[C@](N)(COP(=O)(O)O)C(=O)Nc1ccc(OCCc2ccc(-c3ccccc3)cc2)c(C(=O)O)c1`, for which the IC50 in series [1] and in series [2] was more than 10000 nM in each case.
For the compound `C[C@](N)(COP(=O)(O)O)C(=O)Nc1ccc(OCCc2ccc(-c3ccccc3)cc2)cc1C(F)(F)F`, the IC50 in series [1] worked out at 6.4 nM; in [2] it was 700 nM. Further, in the series filed under Homo sapiens [5], the Ratio IC50 turned out to be 109.
Consider `CNC(=O)c1cc(NC(=O)[C@@](C)(N)COP(=O)(O)O)ccc1OCCc1ccc(-c2ccccc2)cc1`, for which the values for the half-inhibitory concentration (IC50) in series [1] and in series [2] were 500 nM and more than 1000 nM, respectively.
In the case of `C[C@](N)(COP(=O)(O)O)C(=O)Nc1ccc(OCCc2ccc(-c3ccccc3)cc2)cc1`, the IC50 worked out at 10.3 nM in series [3] and 43.6 nM in [4]. For the same compound, the Ratio IC50 in the series filed under Homo sapiens [5] was determined as 190. Also, the Ratio EC50 in the series listed under Homo sapiens [6] was 231. The EC50 in series [7] was 0.52 nM; in series [8] it was 120 nM.
As to `C[C@](N)(CO)c1nc(-c2ccc(OCc3ccc(-c4ccccc4)cc3)c(C(F)(F)F)c2)c[nH]1`, the result with Mus musculus [9] was Active.
As for `C[C@](N)(COP(=O)(O)O)c1nc(-c2ccc(OCc3ccc(-c4ccccc4)cc3)c(C(F)(F)F)c2)c[nH]1`, the results for the Activity in the series with Mus musculus [10] and in the series with Mus musculus [11] were 85% and 70.1%, respectively. Moreover, the IC50 in series [1] amounted to 0.23 nM; in [2], 2000 nM; in [3] it was 4.4 nM; in series [4], 9.6 nM. For the same compound, the Ratio IC50 in the series filed under Homo sapiens [5] was determined as 8700. For the same compound, the Ratio EC50 in the series listed under Homo sapiens [6] was more than 1850. In addition, the values for the EC50 in [7] and in series [8] were 1.62 nM and more than 3000 nM, respectively.
With `C[C@](N)(COP(=O)(O)O)C(=O)Nc1ccc(OCCc2ccc(-c3ccccc3)cc2)c(C#N)c1`, the figures for the IC50 in series [1] and in series [2] were 3.4 nM and 2000 nM, respectively. Also, the Ratio IC50 in the series listed under Homo sapiens [5] is 588; in series [12], 3.
Consider `C[C@](N)(COP(=O)(O)O)C(=O)Nc1ccc(OCCc2ccc(-c3ccccc3)cc2)c(Cl)c1`, for which the IC50 amounted to 0.8 nM in series [1] and 285 nM in series [2]. For the same compound, the Ratio IC50 in the series listed under Homo sapiens [5] was found to be 356.
For the compound `CCCCCCCCCCCCC/C=C/[C@@H](O)[C@@H](N)COP(=O)(O)O`, the IC50 in [1] came out at 0.78 nM; in series [2] it was 0.92 nM; in series [3] it was 1.04 nM. For the same compound, the EC50 in series [7] turned out to be 5.6 nM; in series [8], 2.4 nM.
With `C[C@](N)(COP(=O)(O)O)c1nc(-c2ccc(OCc3ccc(-c4ccccc4)cc3)cc2)c[nH]1`, the Ratio IC50 in the series filed under Homo sapiens [5] worked out at 19. The Ratio EC50 in the series filed under Homo sapiens [6] was 25. Besides, the EC50 in series [7] amounted to 2.2 nM; in series [8], 54.8 nM.
Regarding `COC(=O)c1cc(NC(=O)[C@@](C)(N)COP(=O)(O)O)ccc1OCCc1ccc(-c2ccccc2)cc1`, the values for the IC50 in series [1] and in [2] were 21 nM and more than 10000 nM, respectively. Also, the Ratio IC50 in the series filed under Homo sapiens [5] is more than 476.
On to `C[C@](N)(CO)C(=O)Nc1ccc(C(=O)CCc2ccc(-c3ccccc3)cc2)cc1`, for which the Activity was determined as 84% with Mus musculus [10] and 40% in the series with Mus musculus [11].
Consider `C[C@](N)(CO)C(=O)Nc1ccc(OCCc2ccc(-c3ccccc3)cc2)cc1`, for which the Activity in the series with Mus musculus [11] turned out to be 14%.
Take `C[C@](N)(COP(=O)(O)O)C(=O)Nc1ccc(OCCc2ccc(-c3ccccc3)cc2)c(Br)c1`: the IC50 in [1] is 1.3 nM; in series [2], 1000 nM. For the same compound, the Ratio IC50 in the series listed under Homo sapiens [5] came to 769.
As to `C[C@](N)(COP(=O)(O)O)C(=O)Nc1ccc(OCCc2ccc(-c3ccccc3)cc2)c(C(N)=O)c1`, the IC50 in series [1] is 150 nM; in series [2], more than 1000 nM.
As to `C[C@](N)(CO)C(=O)Nc1ccc(SCCc2ccc(-c3ccccc3)cc2)cc1`, in the series on Mus musculus [10], the Activity was determined as 21%.
On to `C[C@](N)(CO)C(=O)Nc1ccc(C(=O)NCc2ccc(-c3ccccc3)cc2)cc1`, for which the Activity in the series with Mus musculus [10] is listed as 32%.
For the compound `C[C@](N)(COP(=O)(O)O)c1nc(-c2ccc(OCCc3ccc(-c4ccccc4)cc3)c(C(F)(F)F)c2)c[nH]1`, the Activity turned out to be 64% in the series with Mus musculus [10] and 6.8% with Mus musculus [11]. Besides, the IC50 in [1] is 9.4 nM; in [2], more than 100000 nM; in series [3], 6.5 nM; in series [4], 184 nM. In addition, the Ratio IC50 in the series listed under Homo sapiens [5] is more than 10000. In addition, in the series listed under Homo sapiens [6], the Ratio EC50 was more than 134. For the same compound, the EC50 is 22.4 nM in series [7] and more than 3000 nM in series [8].
